Results published in ChEMBL document CHEMBL1137341, “Small-molecule inhibitors of histone acetyltransferase activity: identification and biological properties” (2006).
One block for each compound: values may come before it. Calls of active or inactive are those of the source. No cut-off for these calls is given here.

Assays:
U-937 [1] = experiment: Inhibition of HAT in human U937 cells at 50 uM; type: functional; parameters: scale not given: the % may be the effect or the level left
Summary of the method: (§1)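 Indirect ELISA for acetylated histone H3 using 10 µg U937 nuclear extract per well as HAT source; 90 min incubation with compound (25, 50 or 500 µM) or DMSO control. Acetylated H3 peptide standard curve; expressed as % inhibition relative to untreated extract (100%).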

[2] = target: Histone acetyltransferase GCN5 (Saccharomyces cerevisiae S288c) (UniProt Q03330); experiment: Inhibition of Saccharomyces cerevisiae GCN5 at 0.6 mM
Histone acetyltransferase GCN5 (Saccharomyces cerevisiae S288c), sequence (Q03330 whole entry): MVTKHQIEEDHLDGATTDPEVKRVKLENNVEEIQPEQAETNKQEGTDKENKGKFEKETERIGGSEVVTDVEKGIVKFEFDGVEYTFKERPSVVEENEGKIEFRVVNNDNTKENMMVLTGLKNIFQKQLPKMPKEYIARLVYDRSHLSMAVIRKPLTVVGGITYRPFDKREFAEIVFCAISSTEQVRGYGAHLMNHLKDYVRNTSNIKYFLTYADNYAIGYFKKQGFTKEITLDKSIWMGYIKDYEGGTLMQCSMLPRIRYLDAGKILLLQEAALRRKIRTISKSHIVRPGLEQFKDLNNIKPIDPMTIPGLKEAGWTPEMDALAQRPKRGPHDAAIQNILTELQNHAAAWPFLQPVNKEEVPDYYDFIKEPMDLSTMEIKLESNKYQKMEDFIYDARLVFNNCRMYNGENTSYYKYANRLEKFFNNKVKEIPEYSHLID
Summary of the method: (§2)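 Yeast strains (wild-type MK839, F221A and E173H GCN5 catalytic mutants, spt20∆) grown at 28 °C with 0.6 mM compound; ten-fold serial dilutions of liquid culture spotted on solid medium. Growth estimated by optical density as arbitrary units.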

U-937 [3] = experiment: Inhibition of H3 histone acetylation in human U937 cells at 100 uM; type: functional, cell-based
Summary of the method: (§3)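 SAHA 5 µM pretreatment of U937 cells for 2 h, then wash and 4 h with vehicle or 100 µM compound. Acetyl-H3 and acetyl-α-tubulin detected by Western blot (50 µg total protein for tubulin, total ERKs as loading control).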

U-937 [4] = experiment: Inhibition of alpha-tubulin acetylation in human U937 cells at 100 uM; type: functional, cell-based; summary of the method: as §3
U-937 [5] = experiment: Inhibition of HAT in human U937 cells at 25 uM; type: functional; parameters: scale not given: the % may be the effect or the level left; summary of the method: as §1
Saccharomyces cerevisiae [6] = experiment: Inhibition of Saccharomyces cerevisiae growth at 0.6 mM; type: functional, organism-based; summary of the method: as §2
Saccharomyces cerevisiae [7] = experiment: Inhibition of Saccharomyces cerevisiae H3 histone acetylation at 0.6 mM; type: functional, organism-based
Summary of the method: (§4)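 Wild-type S. cerevisiae grown 16 h in YPD at 28 °C with 0.6, 1 or 1.5 mM compound; gcn5∆ strain run in parallel. Alkaline protein extraction, 15% SDS-PAGE, Western blot with anti-acetyl-H3 and anti-H3 antibodies, ECL detection.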

U-937 [8] = experiment: Inhibition of H3 histone acetylation in human U937 cells at 2.5 mM; type: functional, cell-based
Summary of the method: (§5)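 U937 cells pretreated 2 h with 5 µM SAHA, washed, then incubated 4 h with vehicle or compound at 2.5 mM. Western blot for acetylated histone H3 and acetylated α-tubulin (50 µg protein on 10% gels, normalized to total ERKs).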

U-937 [9] = experiment: Inhibition of HAT in human U937 cells at 500 uM; type: functional; parameters: scale not given: the % may be the effect or the level left; summary of the method: as §1
Saccharomyces cerevisiae [10] = experiment: Inhibition of Saccharomyces cerevisiae H3 histone acetylation at 1 mM; type: functional, organism-based; summary of the method: as §4
[11] = target: Histone acetyltransferase GCN5 (Saccharomyces cerevisiae S288c) (UniProt Q03330); experiment: Inhibition of GCN5-dependent HIS3-LacZ reporter gene transcription measured as level of beta-galactosidase activity in Saccharomyces cerevisiae; type: functional
Summary of the method: (§6)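 Yeast reporter strains: HIS3-LacZ (yPO14) grown 16 h in SD at 28 °C and then 4 h with 25 mM 3-aminotriazole; GAL10-CYC1-LacZ (yPO1569) grown 16 h in SD, washed, then 4 h in galactose SG medium. Compounds at 0.6 mM. β-Gal activity read in glass-bead extracts normalized to Bradford protein; 1 unit = 1 µmol o-nitrophenol/min.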

Saccharomyces cerevisiae [12] = experiment: Inhibition of GCN5-independent GAL10-CYC1-LacZ reporter gene transcription measured as level of beta-galactosidase activity in Saccharomyces cerevisiae; type: functional, organism-based; summary of the method: as §6
U-937 [13] = experiment: Cell cycle arrest at G1 phase in human U937 cells at 1 mM after 24 hrs; type: functional, cell-based
Summary of the method: (§7)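 U937 cells in RPMI with 10% FBS and antibiotics, held at 200 000 cells/mL, treated 24 h at 1 mM (DMSO stock). Cell cycle: 2.5 × 10^5 cells in hypotonic buffer with propidium iodide and RNase A, 30 min dark, flow cytometry; three experiments. Apoptosis: Annexin V/propidium iodide double staining by FACS.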

[14] = target: Histone acetyltransferase GCN5 (Saccharomyces cerevisiae S288c) (UniProt Q03330); experiment: Inhibition of GCN5-dependent HIS3-LacZ reporter gene transcription measured as level of beta-galactosidase activity in Saccharomyces cerevisiae in presence of 3-aminotriazole; type: functional
U-937 [15] = experiment: Induction of apoptosis in human U937 cells at 1 mM after 24 hrs; type: functional; summary of the method: as §7
U-937 [16] = experiment: Inhibition of alpha-tubulin acetylation in human U937 cells at 2.5 mM; type: functional, cell-based; summary of the method: as §5
U-937 [17] = experiment: Effect on granulocytic differentiation in human U937 cells measured as CD11c expression level at 1 mM after 30 hrs; type: functional
Summary of the method: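 U937 cells (RPMI, 10% FBS, 200 000 cells/mL) exposed 30 h to 1 mM. Stained with PE-conjugated CD11c, 30 min at 4 °C in the dark; PE mouse IgG1 as staining control; propidium iodide 0.25 µg/mL added and PI-positive cells excluded. Reported as percent CD11c-positive cells by FACS.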

Saccharomyces cerevisiae [18] = experiment: Inhibition of GCN5-independent GAL10-CYC1-LacZ reporter gene transcription measured as level of beta-galactosidase activity in Saccharomyces cerevisiae under galactose induction
Saccharomyces cerevisiae [19] = experiment: Inhibition of growth of Saccharomyces cerevisiae E173H mutant at 0.6 mM; type: functional, organism-based; summary of the method: as §2
Saccharomyces cerevisiae [20] = experiment: Inhibition of growth of wild type Saccharomyces cerevisiae MK839 mutant at 0.6 mM; type: functional, organism-based; summary of the method: as §2
Saccharomyces cerevisiae [21] = experiment: Inhibition of growth of Saccharomyces cerevisiae spt20delta mutant at 0.6 mM; type: functional, organism-based; summary of the method: as §2
Saccharomyces cerevisiae [22] = experiment: Inhibition of growth of Saccharomyces cerevisiae F221A mutant at 0.6 mM; type: functional, organism-based; summary of the method: as §2
Saccharomyces cerevisiae [23] = experiment: Inhibition of Saccharomyces cerevisiae H3 histone acetylation at 1.5 mM; type: functional, organism-based; summary of the method: as §4

Activity [2]: inactive
SMILES: NC(=O)c1cnc2ccccc2c1

Activity [2]: inactive
SMILES: Cc1ccc2ccccc2n1

Activity [2]: inactive
SMILES: O=C(O)c1cnc2ccccc2c1

Activity [11]: Active
Activity (Saccharomyces cerevisiae [12]): inactive
Activity [14]: Active
Activity (Saccharomyces cerevisiae [18]): inactive
SMILES: CCOC(=O)c1cc2ccccc2nc1C
Activity (Saccharomyces cerevisiae [6]): Active
Activity (Saccharomyces cerevisiae [7]): Active
Activity (U-937 [8]): Active
Activity (U-937 [9]): 32%
Activity (Saccharomyces cerevisiae [10]): Active
Activity (U-937 [13]): Active
Activity (U-937 [15]): 27%
Activity (U-937 [16]): Active
Activity (U-937 [17]): 8.8%

Activity [2]: inactive
SMILES: CCOC(=O)c1ccc2ccccc2c1

Activity [2]: Active
Activity [11]: Active
Activity [14]: Active
Activity (Saccharomyces cerevisiae [18]): Active
SMILES: CCOC(=O)c1cnc2ccccc2c1
Activity (Saccharomyces cerevisiae [6]): Active
Activity (U-937 [9]): 25%
Activity (Saccharomyces cerevisiae [23]): Active
Activity (U-937 [16]): Active
Activity (U-937 [17]): 14%

Second part, the compound before the results:

SMILES: COc1cc(/C=C/C(=O)CC(=O)/C=C/c2ccc(O)c(OC)c2)ccc1O [CURCUMIN]
Activity (U-937 [1]): 17.5%

SMILES: CCOC(=O)c1c(C)nc2ccccc2c1O
Activity [2]: inactive

SMILES: CCCCCc1nc2ccccc2c(O)c1C(=O)O
Activity (U-937 [1]): 30%
Activity (U-937 [3]): Active
Activity (U-937 [4]): Active
Activity (U-937 [5]): 24%

SMILES: CCOC(=O)c1cccnc1C
Activity [2]: inactive
Activity [11]: inactive
Activity (Saccharomyces cerevisiae [12]): inactive
Activity (Saccharomyces cerevisiae [19]): inactive
Activity (Saccharomyces cerevisiae [20]): inactive
Activity (Saccharomyces cerevisiae [21]): inactive
Activity [14]: inactive
Activity (Saccharomyces cerevisiae [22]): inactive
Activity (Saccharomyces cerevisiae [18]): inactive

SMILES: C=CC/C=C\C/C=C\CCCCCCCc1cccc(O)c1C(=O)O [ANACARDIC ACID]
Activity (U-937 [1]): 15%

SMILES: C=C1C(=O)O[C@H](CCC)[C@H]1C(=O)O
Activity (U-937 [1]): 44%
